Experiments:
[1] = molecular target: Human immunodeficiency virus type 1 reverse transcriptase (Human immunodeficiency virus 1, UniProt Q72547, L100I); assay: Inhibition of HIV1 wild-type reverse transcriptase L100I mutant using [3H]dTTP by scintillation counting
In short: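 RNA-dependent DNA polymerase activity of recombinant RT (2–4 nM) on poly(rA)/oligo(dT) 10:1 with [3H]dTTP (1 Ci/mmol). Incubation at 37 °C. Acid-insoluble radioactivity collected on GF/C filters after 5% cold TCA, counted by scintillation.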

[2] = molecular target: T1, Human immunodeficiency virus type 1 reverse transcriptase (Human immunodeficiency virus 1, UniProt Q72547); assay: Inhibition of HIV1 wild-type reverse transcriptase Y181I/Y181C mutant using [3H]dTTP by scintillation counting
[3] = tested on: Human immunodeficiency virus 1; assay: Antiviral activity against HIV1 harboring reverse transcriptase […] mutant infected in human MT4 cells assessed as inhibition of virus-induced cell death measured after 5 days of infection by MTT method; assay type: functional, organism-based; details: Human immunodeficiency virus 1, MT4, 120 h
In short: (§1)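 MT-4 cells infected with the named NNRTI-resistant HIV-1 RT mutant strain, in the presence of a range of compound concentrations. Viable cells counted at day 5 post-infection by tetrazolium (MTT) colorimetry. […] Mean of 2–3 independent experiments, each in triplicate.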

[4] = tested on: Human immunodeficiency virus 1; assay: Antiviral activity against HIV1 NL4.3 infected in human MT4 cells assessed as inhibition of virus-induced cell death measured after 5 days of infection by MTT method; assay type: functional, organism-based; details: Human immunodeficiency virus 1, NL4.3, MT4, 120 h
In short: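 Lymphoid MT-4 cells (NIH AIDS Reagent Program) infected with HIV-1 NL4-3 in the presence of varying compound concentrations. On day 5 post-infection, viable cells were counted by MTT tetrazolium colorimetry. EC₅₀ = concentration inhibiting virus-induced cell death by 50%. Means of two to three independent experiments, each in triplicate.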

[5] = tested on: Human immunodeficiency virus 1; assay: Ratio of efavirenz EC50 to compound EC50 for HIV1 harboring reverse transcriptase L100I mutant infected in human MT4 cells; assay type: functional
[6] = tested on: Human immunodeficiency virus 1; assay: Antiviral activity against HIV1 harboring reverse transcriptase K103N mutant infected in human MT4 cells assessed as inhibition of virus-induced cell death measured after 5 days of infection by MTT method; assay type: functional, organism-based; details: Human immunodeficiency virus 1, MT4, 120 h; in short: as §1
[7] = tested on: Human immunodeficiency virus 1; assay: Ratio of EC50 for HIV1 harboring reverse transcriptase Y181C mutant to EC50 for wild type HIV1 NL4.3; assay type: functional
In short: (§2)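 Fold change is the EC50 against the named mutant strain divided by the EC50 against wild-type HIV-1 NL4-3. […] Means of 2–3 independent experiments in triplicate.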

[8] = molecular target: T1, Human immunodeficiency virus type 1 reverse transcriptase; assay: Inhibition of HIV1 wild-type reverse transcriptase using [3H]dTTP by scintillation counting
[9] = tested on: Human immunodeficiency virus 1; assay: Antiviral activity against HIV1 harboring reverse transcriptase Y181C mutant infected in human MT4 cells assessed as inhibition of virus-induced cell death measured after 5 days of infection by MTT method; assay type: functional, organism-based; details: Human immunodeficiency virus 1, MT4, 120 h; in short: as §1
[10] = Cytotoxicity against human MT4 cells assessed as cell viability by MTT assay; assay type: cell-based
In short: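 Mock-infected MT-4 cells exposed to a range of compound concentrations. Viable cells measured by MTT colorimetry at day 5. CC₅₀ = concentration causing 50% death of non-infected cells. Means of two to three independent experiments, each in triplicate.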

[11] = tested on: Human immunodeficiency virus 1; assay: Ratio of EC50 for HIV1 harboring reverse transcriptase K103N/Y181C double mutant to EC50 for wild type HIV1 NL4.3; assay type: functional; in short: as §2
[12] = Selectivity index, ratio of CC50 for human MT4 cells to EC50 for HIV1 NL4.3 infected in human MT4 cells; assay type: toxicity, cell-based; details: read-out: Ratio CC50/EC50
In short: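 Ratio CC₅₀/EC₅₀. CC₅₀ is from mock-infected MT-4 cells and EC₅₀ from HIV-1 NL4-3-infected MT-4 cells, both read by MTT at day 5 post-infection.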

[13] = tested on: Human immunodeficiency virus 2; assay: Antiviral activity against HIV-2 ROD infected in human CEM cells assessed as protection of cells monitored by giant cell formation by microscopy; assay type: functional, organism-based; details: Human immunodeficiency virus 2, ISOLATE ROD, CCRF-CEM
In short: (§3)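 Human CEM cultures (~3 × 10⁵ cells/mL) infected with ~100 CCID₅₀ per mL of HIV-1 IIIB or HIV-2 ROD, seeded with serial compound dilutions. Incubated 4 days at 37 °C; syncytium (giant cell) formation scored by microscopy. EC₅₀ = concentration protecting cells from viral cytopathicity by 50%. Means of two to three independent experiments, each in triplicate.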

[14] = tested on: Human immunodeficiency virus 1; assay: Antiviral activity against HIV1 harboring reverse transcriptase K103N/Y181C double mutant infected in human MT4 cells assessed as inhibition of virus-induced cell death measured after 5 days of infection by MTT method; assay type: functional, organism-based; details: Human immunodeficiency virus 1, MT4, 120 h; in short: as §1
[15] = molecular target: Human immunodeficiency virus type 1 reverse transcriptase (Human immunodeficiency virus 1, UniProt Q72547, K103N); assay: Inhibition of HIV1 wild-type reverse transcriptase K103N mutant using [3H]dTTP by scintillation counting
[16] = tested on: Human immunodeficiency virus 1; assay: Antiviral activity against HIV1 3B infected in human CEM cells assessed as protection of cells monitored by giant cell formation by microscopy; assay type: functional, organism-based; details: Human immunodeficiency virus 1, 3B, CCRF-CEM; in short: as §3
[17] = tested on: Human immunodeficiency virus 1; assay: Ratio of EC50 for HIV1 harboring reverse transcriptase K103N mutant to EC50 for wild type HIV1 NL4.3; assay type: functional; in short: as §2
[18] = tested on: Human immunodeficiency virus 1; assay: Ratio of EC50 for HIV1 harboring reverse transcriptase […] mutant to EC50 for wild type HIV1 NL4.3; assay type: functional; in short: as §2
[19] = tested on: Human immunodeficiency virus 1; assay: Ratio of EC50 for HIV1 harboring reverse transcriptase Y188L mutant to EC50 for wild type HIV1 NL4.3; assay type: functional; in short: as §2
[20] = tested on: Human immunodeficiency virus 1; assay: Ratio of efavirenz EC50 to compound EC50 for HIV1 harboring reverse transcriptase Y188L mutant infected in human MT4 cells; assay type: functional
[21] = tested on: Human immunodeficiency virus 1; assay: Antiviral activity against HIV1 harboring reverse transcriptase Y188L mutant infected in human MT4 cells assessed as inhibition of virus-induced cell death measured after 5 days of infection by MTT method; assay type: functional, organism-based; details: Human immunodeficiency virus 1, MT4, 120 h; in short: as §1
[22] = tested on: Human immunodeficiency virus 1; assay: Ratio of AZT EC50 to compound EC50 for HIV1 harboring reverse transcriptase K103N mutant infected in human MT4 cells; assay type: functional
[23] = tested on: Human immunodeficiency virus 1; assay: Ratio of efavirenz EC50 to compound EC50 for HIV1 harboring reverse transcriptase K103N mutant infected in human MT4 cells; assay type: functional
[24] = molecular target: Human immunodeficiency virus type 1 reverse transcriptase (Human immunodeficiency virus 1, UniProt Q72547, V106A); assay: Inhibition of HIV1 wild-type reverse transcriptase V106A mutant using [3H]dTTP by scintillation counting
[25] = tested on: Human immunodeficiency virus 1; assay: Ratio of EC50 for HIV1 harboring reverse transcriptase K103N mutant to EC50 for wild type HIV1 3B; assay type: functional

Cc1cc(C)cc(S(=O)(=O)c2c(C(=O)NCc3ccccc3F)[nH]c3ccc(Cl)cc23)c1
IC50 [1]: 70 nM | IC50 [2]: > 20000 nM | EC50 [3]: 5.4 nM | EC50 [4]: 0.68 nM | Ratio EC50 [5]: 10 | EC50 [6]: 7.8 nM | Ratio EC50 [7]: 324 | IC50 [8]: 180 nM | EC50 [9]: 220 nM | CC50 [10]: > 53100 nM | Ratio EC50 [11]: 3153 | selectivity ratio [12]: > 78100 | EC50 [13]: > 2000 nM | EC50 [14]: 2140 nM | IC50 [15]: 100 nM | EC50 [16]: 3.6 nM | Ratio EC50 [17]: 11.5 | Ratio EC50 [18]: 7.9

Cc1cc(C)cc(S(=O)(=O)c2c(C(=O)NCc3ccc(F)cc3)[nH]c3ccc(Cl)cc23)c1
IC50 [1]: 30 nM | IC50 [2]: > 20000 nM | EC50 [3]: 5.9 nM | EC50 [4]: 1.1 nM | Ratio EC50 [5]: 10 | EC50 [6]: 16 nM | Ratio EC50 [7]: 145 | IC50 [8]: 26 nM | EC50 [9]: 160 nM | CC50 [10]: > 53100 nM | Ratio EC50 [11]: 45750 | selectivity ratio [12]: > 48300 | EC50 [13]: > 10000 nM | EC50 [14]: 50300 nM | IC50 [15]: 24 nM | EC50 [16]: 5.3 nM | Ratio EC50 [17]: 14.5 | Ratio EC50 [18]: 5.4

Cc1cc(C)cc(S(=O)(=O)c2c(C(=O)NCc3ccccc3[N+](=O)[O-])[nH]c3ccc(Cl)cc23)c1
IC50 [2]: > 20000 nM | EC50 [4]: 0.8 nM | EC50 [6]: 6 nM | Ratio EC50 [7]: 20 | IC50 [8]: 23 nM | Ratio EC50 [19]: 351 | EC50 [9]: 16 nM | CC50 [10]: > 50200 nM | Ratio EC50 [11]: 2335 | selectivity ratio [12]: > 62800 | Ratio EC50 [20]: 2.7 | EC50 [21]: 281 nM | EC50 [14]: 1870 nM | IC50 [15]: 23 nM | Ratio EC50 [17]: 7.5

Cc1cc(C)cc(S(=O)(=O)c2c(C(=O)NCc3ccc(N)cc3)[nH]c3ccc(Cl)cc23)c1
IC50 [2]: 201 nM | Ratio EC50 [22]: >3 | EC50 [4]: 0.21 nM | EC50 [6]: 4.2 nM | Ratio EC50 [7]: 52 | IC50 [8]: 7.7 nM | Ratio EC50 [19]: 2338 | EC50 [9]: 11 nM | CC50 [10]: 6370 nM | Ratio EC50 [11]: 2847 | Ratio EC50 [23]: > 546 | Ratio EC50 [20]: 1.5 | EC50 [21]: 491 nM | EC50 [14]: 598 nM | IC50 [15]: 34 nM | Ratio EC50 [17]: 20

Cc1cc(C)cc(S(=O)(=O)c2c(C(=O)N[C@H](C)c3ccccc3)[nH]c3ccc(Cl)cc23)c1
IC50 [1]: 50 nM | IC50 [2]: 2530 nM | EC50 [4]: 2.1 nM | EC50 [6]: 4.3 nM | Ratio EC50 [7]: 41 | IC50 [8]: 39 nM | Ratio EC50 [19]: 92 | EC50 [9]: 86 nM | Ratio EC50 [11]: 795 | EC50 [21]: 193 nM | EC50 [14]: 1670 nM | IC50 [15]: 90 nM | Ratio EC50 [17]: 2 | IC50 [24]: 65 nM

Cc1cc(C)cc(S(=O)(=O)c2c(C(=O)N[C@@H](C)c3ccccc3)[nH]c3ccc(Cl)cc23)c1
IC50 [1]: 80 nM | IC50 [2]: > 20000 nM | EC50 [4]: 6.3 nM | EC50 [6]: 128 nM | Ratio EC50 [7]: 550 | IC50 [8]: 50 nM | Ratio EC50 [19]: >5778 | EC50 [9]: 3470 nM | Ratio EC50 [11]: >5778 | EC50 [21]: > 36400 nM | EC50 [14]: > 36400 nM | IC50 [15]: 9400 nM | Ratio EC50 [17]: 20 | IC50 [24]: 28 nM

Cc1cc(C)cc(S(=O)(=O)c2c(C(=O)NC(C)c3ccccc3)[nH]c3ccc(Cl)cc23)c1 (racemic)
IC50 [1]: 70 nM | IC50 [2]: 8230 nM | EC50 [3]: 26 nM | EC50 [4]: 0.6 nM | EC50 [6]: 33 nM | Ratio EC50 [7]: 1200 | IC50 [8]: 40 nM | EC50 [9]: 720 nM | CC50 [10]: > 53500 nM | Ratio EC50 [11]: 5445 | selectivity ratio [12]: > 206000 | EC50 [13]: > 10000 nM | EC50 [14]: 3270 nM | IC50 [15]: 540 nM | EC50 [16]: 16 nM | Ratio EC50 [17]: 55 | IC50 [24]: 50 nM | Ratio EC50 [18]: 43

Cc1cc(C)cc(S(=O)(=O)c2c(C(=O)NC(C)Cc3ccccc3)[nH]c3ccc(Cl)cc23)c1 (racemic)
EC50 [3]: 380 nM | Ratio EC50 [25]: 5.8 | EC50 [6]: 530 nM | Ratio EC50 [7]: >11 | Ratio EC50 [19]: >11 | EC50 [9]: > 1000 nM | Ratio EC50 [11]: 23 | EC50 [21]: > 1000 nM | EC50 [14]: > 2080 nM | EC50 [16]: 91 nM | Ratio EC50 [18]: 4.2

Source: ChEMBL document CHEMBL3259792 (Eur J Med Chem, 2014)
